In ChEMBL document CHEMBL4665872, “Rational design of cell-permeable cyclic peptides containing a d-Pro-l-Pro motif” (Bioorg Med Chem, 2020):
The source made the active and inactive calls. The calls are words filed in the database; no cut-off is given here.

How the values were obtained:
[1] = target: T1, Growth factor receptor-bound protein 2 (Homo sapiens, UniProt P62993); test: Binding affinity to Grb2-SH2 domain (unknown origin) expressed in Escherichia coli […] after 2 hrs by fluorescence polarization assay
T1 sequence (P62993 whole entry, the tested form may be a part): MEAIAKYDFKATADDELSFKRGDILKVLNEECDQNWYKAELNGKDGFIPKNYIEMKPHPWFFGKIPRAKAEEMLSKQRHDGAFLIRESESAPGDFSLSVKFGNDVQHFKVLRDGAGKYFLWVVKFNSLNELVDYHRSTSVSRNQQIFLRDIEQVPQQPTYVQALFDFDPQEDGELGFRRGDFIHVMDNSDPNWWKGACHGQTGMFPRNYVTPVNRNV

[2] = target: Dual specificity mitogen-activated protein kinase kinase; MEK1/2 (Homo sapiens) (UniProt P36507+Q02750); test: Inhibition of MEK phosphorylation in EGF-stimulated human MDA-MB-468 cells incubated for 2 hrs followed by 10 mins EGF stimulation by Western blotting analysis
Chain of Dual specificity mitogen-activated protein kinase kinase; MEK1/2 (Homo sapiens) (P36507 whole entry, looked up): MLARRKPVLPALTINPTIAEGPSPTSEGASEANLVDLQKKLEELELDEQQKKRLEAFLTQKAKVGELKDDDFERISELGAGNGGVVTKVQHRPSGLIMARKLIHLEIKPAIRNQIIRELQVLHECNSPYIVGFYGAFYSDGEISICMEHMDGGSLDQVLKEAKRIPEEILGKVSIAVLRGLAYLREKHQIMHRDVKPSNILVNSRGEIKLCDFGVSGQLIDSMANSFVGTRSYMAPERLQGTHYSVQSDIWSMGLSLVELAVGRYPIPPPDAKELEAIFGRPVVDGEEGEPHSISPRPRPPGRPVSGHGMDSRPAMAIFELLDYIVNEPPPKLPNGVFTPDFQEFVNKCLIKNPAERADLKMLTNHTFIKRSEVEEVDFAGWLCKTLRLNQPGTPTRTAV
Chain of Dual specificity mitogen-activated protein kinase kinase; MEK1/2 (Homo sapiens) (Q02750 whole entry, looked up): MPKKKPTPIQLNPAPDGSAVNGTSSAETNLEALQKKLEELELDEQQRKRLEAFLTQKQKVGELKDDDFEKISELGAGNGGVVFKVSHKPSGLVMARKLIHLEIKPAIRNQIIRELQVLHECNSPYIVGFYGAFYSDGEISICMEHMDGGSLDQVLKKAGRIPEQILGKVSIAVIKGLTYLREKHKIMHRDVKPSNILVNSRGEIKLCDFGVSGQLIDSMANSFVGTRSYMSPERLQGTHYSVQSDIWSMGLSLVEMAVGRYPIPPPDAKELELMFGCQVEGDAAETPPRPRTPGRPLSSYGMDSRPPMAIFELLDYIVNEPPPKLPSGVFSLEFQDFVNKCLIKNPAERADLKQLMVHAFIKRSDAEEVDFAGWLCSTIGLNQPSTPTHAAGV
Summary of the method: (§1)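 MDA-MB-468 cells grown to ~80% confluence, serum-starved 20 h, then given peptide at the indicated concentrations in serum-free medium for 2 h. EGF (50 ng/mL final) added for 10 min. Lysis in RIPA with protease/phosphatase inhibitors and 5 mM EDTA; ~20 μg protein run on 10% SDS-PAGE. Blots probed for phospho- and total MEK and ERK1/2, GAPDH loading control.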

[3] = Drug uptake in human HeLa cells assessed as cytosolic entry efficiency measured as fluorescence at 5 uM incubated for 2 hrs by flow cytometry relative to CPP9 (100%); type: ADME, cell-based
Summary of the method: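 HeLa cells seeded 24 h earlier, given 5 μM naphthofluorescein-labelled peptide in DMEM with 1% or 10% FBS, 37 °C, 2 h. Cells DPBS-washed, trypsinized, flow cytometry with 633-nm excitation, APC channel, 10,000 live-cell events gated. Signal read as cytosolic entry because NF is non-fluorescent in acidic compartments; mean ± SD of three independent experiments, relative to CPP9 (100%).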

[4] = target: Mitogen-activated protein kinase; ERK1/ERK2 (Homo sapiens) (UniProt P27361+P28482); test: Inhibition of ERK1/2 phosphorylation in EGF-stimulated human MDA-MB-468 cells incubated for 2 hrs followed by 10 mins EGF stimulation by Western blotting analysis
Chain of Mitogen-activated protein kinase; ERK1/ERK2 (Homo sapiens) (P27361 whole entry, looked up): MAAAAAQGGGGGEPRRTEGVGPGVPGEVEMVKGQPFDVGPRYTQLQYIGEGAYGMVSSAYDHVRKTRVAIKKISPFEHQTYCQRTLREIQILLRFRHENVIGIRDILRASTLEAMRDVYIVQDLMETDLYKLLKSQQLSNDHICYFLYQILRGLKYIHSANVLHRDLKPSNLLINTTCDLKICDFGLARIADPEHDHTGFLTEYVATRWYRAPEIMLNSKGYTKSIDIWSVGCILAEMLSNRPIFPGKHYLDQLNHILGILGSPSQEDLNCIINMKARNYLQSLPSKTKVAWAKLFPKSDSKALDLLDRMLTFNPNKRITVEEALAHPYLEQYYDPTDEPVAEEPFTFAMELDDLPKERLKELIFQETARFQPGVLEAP
Chain of Mitogen-activated protein kinase; ERK1/ERK2 (Homo sapiens) (P28482 whole entry, looked up): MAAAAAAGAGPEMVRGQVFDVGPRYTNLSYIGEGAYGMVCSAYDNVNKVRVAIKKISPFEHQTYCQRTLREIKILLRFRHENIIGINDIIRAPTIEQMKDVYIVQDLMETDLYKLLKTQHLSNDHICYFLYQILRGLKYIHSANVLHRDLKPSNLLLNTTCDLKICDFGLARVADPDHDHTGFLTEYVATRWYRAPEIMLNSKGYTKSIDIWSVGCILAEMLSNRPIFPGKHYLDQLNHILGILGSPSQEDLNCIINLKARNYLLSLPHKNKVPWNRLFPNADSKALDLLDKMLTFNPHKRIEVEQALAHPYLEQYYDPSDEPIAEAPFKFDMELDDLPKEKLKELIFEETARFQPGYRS
Summary of the method: as §1

MDA-MB-468 = test: Effect on intracellular MEK expression in EGF-stimulated human MDA-MB-468 cells incubated for 2 hrs followed by 10 mins EGF stimulation by Western blotting analysis; type: functional, cell-based
Summary of the method: as §1

[5] = Metabolic stability of the compound in human MDA-MB-468 cells assessed as protein-tyrosine phosphatase-mediated endogenous dephosphorylation incubated for 2 hrs; type: ADME, cell-based; conditions: mda-mb-468, 2 h
[6] = target: T1, Growth factor receptor-bound protein 2; test: Binding affinity to Grb2-SH2 domain (unknown origin) expressed in Escherichia coli […] after 1 hr by fluorescence polarization assay; conditions: in the assay text read “after 2 hrs” for “after 1 hr”
Summary of the method: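 GST-Grb2 SH2 domain expressed in E. coli BL21(DE3), glutathione-Sepharose purified. […] IC50 from four-parameter logistic fit of FP versus peptide concentration, three sets of experiments.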

Row | SMILES | IC50 [1] [nM] | inhibition [2] | RFU [3] [%] | inhibition [4] | Activity (MDA-MB-468) | Stabilty [5] | IC50 [6] [nM]
1 | CC(C)[C@@H]1NC(=O)[C@H](Cc2ccc(O)cc2)NC(=O)[C@H](CCCNC(=N)N)NC(=O)[C@H](CCCNC(=N)N)NC(=O)[C@@H]2CCCN2C(=O)[C@H]2CCCN2C(=O)[C@@H](CCCNC(=N)N)NC(=O)[C@H](Cc2ccc3ccccc3c2)NC(=O)[C@H](Cc2ccccc2)NC(=O)[C@H](CC(=O)NCCOCCOCC(=O)N[C@@H](CCCCNC(=O)c2ccc3c(c2)C(=O)OC32c3ccc4cc(O)ccc4c3Oc3c2ccc2cc(O)ccc32)C(N)=O)NC1=O | > 10000 | inactive | 34 | – | – | – | –
2 | CC(C)[C@@H]1NC(=O)[C@H](Cc2ccc(OP(=O)(O)O)cc2)NC(=O)[C@H](CCCNC(=N)N)NC(=O)[C@H](CCCNC(=N)N)NC(=O)[C@@H]2CCCN2C(=O)[C@H]2CCCN2C(=O)[C@@H](C)NC(=O)[C@H](C)NC(=O)[C@H](Cc2ccccc2)NC(=O)[C@H](CC(=O)NCCOCCOCC(=O)N[C@@H](CCCCNC(=O)c2ccc3c(c2)C(=O)OC32c3ccc4cc(O)ccc4c3Oc3c2ccc2cc(O)ccc32)C(N)=O)NC1=O | 100 | inactive | 2 | – | – | – | –
3 | CC(C)[C@@H]1NC(=O)[C@H](Cc2ccc(OP(=O)(O)O)cc2)NC(=O)[C@H](CCCNC(=N)N)NC(=O)[C@H](CCCNC(=N)N)NC(=O)[C@@H]2CCCN2C(=O)[C@H]2CCCN2C(=O)[C@@H](CCCNC(=N)N)NC(=O)[C@H](Cc2ccc3ccccc3c2)NC(=O)[C@H](Cc2ccccc2)NC(=O)[C@H](CC(=O)NCCOCCOCC(=O)N[C@@H](CCCCNC(=O)c2ccc3c(c2)C(=O)OC32c3ccc4cc(O)ccc4c3Oc3c2ccc2cc(O)ccc32)C(N)=O)NC1=O | – | Active | 49 | inactive | inactive | Unstable | 400
